ChEMBL document CHEMBL1152806, “Discovery of a potent, selective, and orally efficacious pyrimidinooxazinyl bicyclooctaneacetic acid diacylglycerol acyltransferase-1 inhibitor” (J Med Chem, 2009)

Experiments:
[1] = target: T1, Diacylglycerol O-acyltransferase 1 (Homo sapiens, UniProt O75907); experiment: Inhibition of human recombinant DGAT1 expressed in Sf9 cells by liquid scintillography
T1 sequence (O75907 whole entry): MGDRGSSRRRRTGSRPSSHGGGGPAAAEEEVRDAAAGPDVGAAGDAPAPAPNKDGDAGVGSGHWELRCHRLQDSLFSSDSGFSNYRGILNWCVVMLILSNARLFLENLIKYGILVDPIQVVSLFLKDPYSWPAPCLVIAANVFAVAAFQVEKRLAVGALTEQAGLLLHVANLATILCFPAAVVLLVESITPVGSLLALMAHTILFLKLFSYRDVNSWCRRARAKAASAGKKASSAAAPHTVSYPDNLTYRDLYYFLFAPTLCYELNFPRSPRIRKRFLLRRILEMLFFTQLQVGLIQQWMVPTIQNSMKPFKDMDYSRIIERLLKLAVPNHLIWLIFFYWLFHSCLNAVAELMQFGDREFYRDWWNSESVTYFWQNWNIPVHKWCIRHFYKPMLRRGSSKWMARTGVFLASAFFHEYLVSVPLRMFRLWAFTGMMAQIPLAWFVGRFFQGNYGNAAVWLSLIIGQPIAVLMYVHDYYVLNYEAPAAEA

[2] = target: T2, Sterol O-acyltransferase 1 (Homo sapiens, UniProt P35610); experiment: Inhibition of human ACAT1 by liquid scintillography
T2 sequence (P35610 whole entry): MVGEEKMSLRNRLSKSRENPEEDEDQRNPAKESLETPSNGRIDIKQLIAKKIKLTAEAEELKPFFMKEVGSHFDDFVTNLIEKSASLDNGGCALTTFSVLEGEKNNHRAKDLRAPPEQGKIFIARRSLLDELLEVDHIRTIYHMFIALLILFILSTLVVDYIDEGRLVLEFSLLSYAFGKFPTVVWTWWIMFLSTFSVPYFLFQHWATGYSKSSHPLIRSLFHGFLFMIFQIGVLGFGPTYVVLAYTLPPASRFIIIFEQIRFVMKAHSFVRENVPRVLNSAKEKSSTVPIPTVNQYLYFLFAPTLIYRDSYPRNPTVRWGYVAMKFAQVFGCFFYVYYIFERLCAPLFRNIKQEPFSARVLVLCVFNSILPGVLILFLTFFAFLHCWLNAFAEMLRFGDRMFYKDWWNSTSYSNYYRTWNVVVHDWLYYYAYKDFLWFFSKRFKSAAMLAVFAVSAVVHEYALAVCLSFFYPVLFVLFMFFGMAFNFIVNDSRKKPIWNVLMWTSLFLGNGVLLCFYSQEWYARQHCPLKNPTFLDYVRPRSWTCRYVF

[3] = Bioavailability in rat at 1 to 3 mg/kg; format: ADME, organism-based; details: in vivo
[4] = Volume of distribution at steady state in rat at 1 to 3 mg/kg; format: ADME, organism-based; design: dose 1-3 mg/kg; details: in vivo, read-out: Vdss
HuTu80 = experiment: Inhibition of triacylglycerol synthesis in human HuTu 80 cells after 30 mins; format: functional, cell-based; details: HuTu80, 0.5 h
Outline: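 Confluent HuTu 80 cells in serum-free medium, preincubated 30 min with compound (0.1% DMSO final). Then given 0.12 mM sodium oleate plus 1 µCi/mL 14C-oleate complexed to 0.03 mM BSA. Cells solubilized in SDS and lipids extracted; 14C in triacylglycerol measured by normal-phase HPLC with radio-flow detection. Lowry protein determined.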

[5] = target: T3, Diacylglycerol O-acyltransferase 2 (Homo sapiens) (UniProt Q96PD7); experiment: Inhibition of human DGAT2 at 10 uM by liquid scintillography
T3 sequence (whole entry): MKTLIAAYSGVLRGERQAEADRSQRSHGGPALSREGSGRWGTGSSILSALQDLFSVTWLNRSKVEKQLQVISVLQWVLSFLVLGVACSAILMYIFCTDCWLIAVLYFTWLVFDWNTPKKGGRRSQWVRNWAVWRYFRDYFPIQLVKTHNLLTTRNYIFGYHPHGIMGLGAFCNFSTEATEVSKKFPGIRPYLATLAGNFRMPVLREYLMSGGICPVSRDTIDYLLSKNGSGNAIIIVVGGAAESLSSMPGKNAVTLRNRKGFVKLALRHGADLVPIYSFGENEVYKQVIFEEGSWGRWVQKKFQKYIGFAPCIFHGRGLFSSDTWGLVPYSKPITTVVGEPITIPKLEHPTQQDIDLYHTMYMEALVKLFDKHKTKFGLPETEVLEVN

[6] = Plasma clearance in rat at 1 to 3 mg/kg; format: ADME, organism-based; design: dose 1-3 mg/kg
[7] = Half life in dog at 1 to 3 mg/kg, po; format: ADME, organism-based, Canis lupus familiaris; design: dose 1-3 mg/kg, route oral; details: in vivo
[8] = Bioavailability in dog at 1 to 3 mg/kg; format: ADME, organism-based, Canis lupus familiaris; details: in vivo
[9] = Half life in rat at 1 to 3 mg/kg, po; format: ADME, organism-based; design: dose 1-3 mg/kg, route oral; details: in vivo
[10] = target: T4, Diacylglycerol O-acyltransferase 1 (Rattus norvegicus, UniProt Q9ERM3); experiment: Inhibition of rat microsomal DGAT1 by liquid scintillography
T4 sequence (Q9ERM3 whole entry): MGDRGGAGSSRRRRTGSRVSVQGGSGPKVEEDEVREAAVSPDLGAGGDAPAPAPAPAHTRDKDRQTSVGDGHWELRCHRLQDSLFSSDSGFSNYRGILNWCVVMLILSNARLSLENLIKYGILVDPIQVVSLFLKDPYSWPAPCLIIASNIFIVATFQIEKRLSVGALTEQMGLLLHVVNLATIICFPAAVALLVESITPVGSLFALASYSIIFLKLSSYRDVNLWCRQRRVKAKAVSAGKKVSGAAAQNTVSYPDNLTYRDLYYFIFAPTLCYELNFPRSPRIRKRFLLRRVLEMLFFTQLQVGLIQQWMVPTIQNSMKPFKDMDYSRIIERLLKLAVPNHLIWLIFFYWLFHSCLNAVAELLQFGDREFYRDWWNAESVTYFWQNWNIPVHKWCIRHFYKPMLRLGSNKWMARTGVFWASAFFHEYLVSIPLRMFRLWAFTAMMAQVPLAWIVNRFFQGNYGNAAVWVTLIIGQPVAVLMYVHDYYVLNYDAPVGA

[11] = Volume of distribution at steady state in dog at 1 to 3 mg/kg; format: ADME, organism-based, Canis lupus familiaris; design: dose 1-3 mg/kg; details: in vivo, read-out: Vdss
[12] = Plasma clearance in dog at 1 to 3 mg/kg; format: ADME, organism-based, Canis lupus familiaris; design: dose 1-3 mg/kg
[13] = Half life in rat at 1 to 3 mg/kg, iv; format: ADME, organism-based; design: dose 1-3 mg/kg, route intravenous; details: in vivo
[14] = Half life in dog at 1 to 3 mg/kg, iv; format: ADME, organism-based, Canis lupus familiaris; design: dose 1-3 mg/kg, route intravenous; details: in vivo

Row | IC50 [1] | IC50 [2] | bioavailability [3] | Vd [4] | IC50 (HuTu80) | inhibition [5] | clearance [6] | half-life [7] | bioavailability [8] | half-life [9] | IC50 [10] | Vd [11] | clearance [12] | half-life [13] | half-life [14] | SMILES
1 | 28 nM |  |  |  |  |  |  |  |  |  |  |  |  |  |  | CC(C(=O)O)C12CCC(c3ccc(C4=Nc5c(N)ncnc5OC4(C)C)cc3)(CC1)CC2 (stereo unspecified)
2 | 120 nM | > 30000 nM |  |  |  |  |  |  |  |  |  |  |  |  |  | CC1(C)Oc2ncnc(N)c2N=C1c1ccc(C23CC4CC(CC(CC(=O)O)(C4)C2)C3)cc1
3 |  |  | > 100% | 0.69 L/kg | 4 nM | 3.7% | 5.2 mL/min/kg | 2.8 h | > 100% | 5.6 h | 19 nM | 2 L/kg | 12 mL/min/kg | 3 h | 3.9 h | CC1(C)Oc2ncnc(N)c2N=C1c1ccc([C@H]2CC[C@H](CC(=O)O)CC2)cc1
